From ChEMBL document CHEMBL2384974, “Discovery and synthesis of novel 4-aminopyrrolopyrimidine Tie-2 kinase inhibitors for the treatment of solid tumors” (Bioorg Med Chem Lett, 2013)
≈ marks a conversion by molar mass, not a printed value. Values belong to the compound of their own block, whether it stands above or below them. Calls of active or inactive are those of the source. The calls are words filed in the database; no cut-off is given here.

Assays:
Angiopoietin-1 receptor [1] = molecular target: T1, Angiopoietin-1 receptor (Homo sapiens, UniProt Q02763); test: Inhibition of GST-fused TIE2 (unknown origin) using poly[Glu:Tyr] as substrate assessed as phosphotyrosine level by ELISA
How it was run: (§1)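 ELISA on poly-Glu-Tyr-coated plates using a GST-Tie-2 kinase fusion protein and 100 µM ATP. Phosphorylated product was detected with HRP-conjugated anti-phosphotyrosine monoclonal antibody (PY20). For reversibility, enzyme was preincubated with compound for 15 min before ATP was added. Kinetics were run with titrated ATP.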

[2] = molecular target: Epidermal growth factor receptor (Homo sapiens, UniProt P04626+P00533+Q15303+P21860); test: Inhibition of human EGFR extracellular domain/TIE2 intracellular domain transfected in mouse NIH/3T3 cells assessed as phosphotyrosine level preincubated for 60 mins followed by EGF stimulation by DELFIA assay; type: cell-based; details: nih3t3
How it was run: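 NIH/3T3 fibroblasts stably transfected with a chimera of human EGFR extracellular domain and human Tie-2 intracellular domain. Cells were exposed to compound for 60 min, stimulated with EGF, then fixed. Phosphotyrosine was read with an Eu-labeled antibody by DELFIA. In washout runs, medium was replaced with fresh medium and cells were stimulated at set times.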

[3] = Efflux ratio of permeability across basolateral to apical side over apical to basolateral side in human Caco2 cells expressing p-gp; type: ADME, cell-based; details: Caco-2
[4] = Metabolic stability in rat liver microsomes assessed as hepatic extraction ratio; type: ADME, Microsome; details: read-out: ERH
[5] = molecular target: Platelet-derived growth factor receptor beta (Homo sapiens, UniProt P09619); test: Inhibition of PDGFR (unknown origin)
Salmonella typhimurium = test: Mutagenic activity in Salmonella typhimurium by Ames assay; type: toxicity, organism-based; details: salmonella enterica subsp. enterica serovar typhimurium
C6 [6] = test: Antitumor activity against rat C6 cells lacking human TIE2 xenografted in mouse assessed as tumor growth inhibition at 10 mg/kg, po bid after 10 days relative to control; type: functional; details: C6, 240 h, read-out: TGI
How it was run: (§2)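 Oral dosing once or twice daily at 10 or 33 mg/kg for 10 days in the C6 rat glioblastoma xenograft model. The C6 line was uninfected parental cells without human Tie-2. Read-out was percent tumor growth inhibition.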

C6 [7] = test: Antitumor activity against rat C6 cells lacking human TIE2 xenografted in mouse assessed as tumor growth inhibition at 33 mg/kg, po qd after 10 days relative to control; type: functional; details: C6, 240 h, read-out: TGI; how it was run: as §2
[8] = molecular target: Fibroblast growth factor receptor (Homo sapiens, UniProt P22607+P11362+P22455+P21802); test: Inhibition of FGFR (unknown origin); type: protein assay
Mus musculus [9] = test: Inhibition of human TIE2 phosphorylation expressed in rat C6 cells xenografted in po dosed mouse; type: functional, organism-based
How it was run: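 Ex vivo assay in C6 rat glioblastoma clones overexpressing human Tie-2 from a retroviral construct, after a single oral dose. Frozen tumors were homogenized in lysis buffer and lysates captured on antibody-coated plates, with HRP-labeled antibody detection. Plasma and tumor drug levels were measured by LC–MS.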

[10] = Half life in Sprague-Dawley rat at 0.164 mg/kg, iv; type: ADME, organism-based; design: dose 0.164 mg/kg, route intravenous; details: in vivo
How it was run: (§3)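 Male Sprague–Dawley rats, fed, given a single 0.164 mg/kg IV dose. Clearance, steady-state volume of distribution and half-life were derived from plasma levels.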

Mus musculus [11] = test: Toxicity in mouse xenografted with rat C6 cells lacking human TIE2 assessed as body weight loss at 10 to 33 mg/kg, po after 10 days; type: organism-based; design: dose 10-33 mg/kg, route oral; details: in vivo, 240 h
[12] = Permeability across basolateral to apical side in human Caco2 cells expressing p-gp; type: ADME, cell-based; details: Caco-2, read-out: permeability
[13] = Oral bioavailability in Sprague-Dawley rat at 4.2 mg/kg; type: ADME, organism-based; details: in vivo
How it was run: (§4)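 Ultrafasted Sprague–Dawley rats given 4.2 mg/kg as an oral suspension. Cmax, Tmax, hepatic extraction (Eh) and oral bioavailability were derived from systemic plasma levels.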

[14] = Inhibition of cytochrome P450 (unknown origin); type: ADME, Homo sapiens
C6 [15] = test: Antitumor activity against rat C6 cells lacking human TIE2 xenografted in mouse assessed as tumor growth inhibition at 33 mg/kg, po bid after 10 days; type: functional, organism-based; design: dose 33 mg/kg; how it was run: as §2
[16] = Tmax in Sprague-Dawley rat at 4.2 mg/kg, po; type: ADME, organism-based; design: dose 4.2 mg/kg, route oral; details: in vivo; how it was run: as §4
Homo sapiens = species: Homo sapiens; test: Inhibition of IKr (unknown origin)
[17] = Metabolic stability in human liver microsomes assessed as hepatic extraction ratio; type: ADME, Microsome; details: read-out: ERH
[18] = molecular target: Vascular endothelial growth factor receptor 2 (Homo sapiens, UniProt P35968); test: Inhibition of KDR (unknown origin)
[19] = molecular target: Voltage-gated inwardly rectifying potassium channel KCNH2 (Homo sapiens, UniProt Q12809); test: Inhibition of human ERG
Rattus norvegicus = test: Metabolic stability in Sprague-Dawley rat assessed as hepatic extraction at 4.2 mg/kg, po; type: ADME, organism-based; design: dose 4.2 mg/kg, route oral; details: in vivo; how it was run: as §4
[20] = Solubility of the compound; type: physicochemical
[21] = Volume of distribution at steady state in Sprague-Dawley rat at 0.164 mg/kg, iv; type: ADME, organism-based; design: dose 0.164 mg/kg, route intravenous; details: in vivo, read-out: Vdss; how it was run: as §3
C6 [22] = test: Antitumor activity against rat C6 cells lacking human TIE2 xenografted in mouse assessed as tumor growth inhibition at 10 mg/kg, po qd after 10 days relative to control; type: functional; details: C6, 240 h, read-out: TGI; how it was run: as §2
[23] = Cmax in Sprague-Dawley rat at 4.2 mg/kg, po; type: ADME, organism-based; design: dose 4.2 mg/kg, route oral; details: in vivo; how it was run: as §4
[24] = molecular target: Epidermal growth factor receptor (Homo sapiens, UniProt P00533); test: Inhibition of EGFR (unknown origin)
[25] = Mutagenic activity in micronucleus (unknown origin); type: ADME
[26] = Clearance in Sprague-Dawley rat at 0.164 mg/kg, iv; type: ADME, organism-based; design: dose 0.164 mg/kg, route intravenous; details: in vivo; how it was run: as §3
[27] = Permeability across apical to basolateral side in human Caco2 cells expressing p-gp; type: ADME, cell-based; details: Caco-2, read-out: permeability
[28] = molecular target: Proto-oncogene tyrosine-protein kinase Src (Homo sapiens, UniProt P12931); test: Inhibition of SRC (unknown origin)
Angiopoietin-1 receptor [29] = molecular target: T1, Angiopoietin-1 receptor; test: Inhibition of TIE2 (unknown origin); how it was run: as §1
[30] = molecular target: Tyrosine-protein kinase Lck (Homo sapiens, UniProt P06239); test: Inhibition of LCK (unknown origin)
Sequence of Tyrosine-protein kinase Lck (P06239 whole entry): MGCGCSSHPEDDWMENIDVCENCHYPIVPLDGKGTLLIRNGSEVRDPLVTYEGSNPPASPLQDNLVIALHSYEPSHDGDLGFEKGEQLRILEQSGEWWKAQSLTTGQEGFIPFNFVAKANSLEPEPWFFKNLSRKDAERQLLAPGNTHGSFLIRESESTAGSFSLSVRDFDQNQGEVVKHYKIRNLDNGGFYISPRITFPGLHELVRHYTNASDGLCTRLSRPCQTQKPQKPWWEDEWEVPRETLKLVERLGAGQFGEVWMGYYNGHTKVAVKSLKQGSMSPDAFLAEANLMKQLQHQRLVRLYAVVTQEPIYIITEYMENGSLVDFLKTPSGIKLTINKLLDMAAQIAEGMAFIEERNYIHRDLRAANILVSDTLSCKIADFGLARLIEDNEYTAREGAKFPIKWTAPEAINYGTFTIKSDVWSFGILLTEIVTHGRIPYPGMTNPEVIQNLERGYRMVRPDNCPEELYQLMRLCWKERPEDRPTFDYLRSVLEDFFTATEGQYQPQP

Sequence of Vascular endothelial growth factor receptor 2 (P35968 whole entry): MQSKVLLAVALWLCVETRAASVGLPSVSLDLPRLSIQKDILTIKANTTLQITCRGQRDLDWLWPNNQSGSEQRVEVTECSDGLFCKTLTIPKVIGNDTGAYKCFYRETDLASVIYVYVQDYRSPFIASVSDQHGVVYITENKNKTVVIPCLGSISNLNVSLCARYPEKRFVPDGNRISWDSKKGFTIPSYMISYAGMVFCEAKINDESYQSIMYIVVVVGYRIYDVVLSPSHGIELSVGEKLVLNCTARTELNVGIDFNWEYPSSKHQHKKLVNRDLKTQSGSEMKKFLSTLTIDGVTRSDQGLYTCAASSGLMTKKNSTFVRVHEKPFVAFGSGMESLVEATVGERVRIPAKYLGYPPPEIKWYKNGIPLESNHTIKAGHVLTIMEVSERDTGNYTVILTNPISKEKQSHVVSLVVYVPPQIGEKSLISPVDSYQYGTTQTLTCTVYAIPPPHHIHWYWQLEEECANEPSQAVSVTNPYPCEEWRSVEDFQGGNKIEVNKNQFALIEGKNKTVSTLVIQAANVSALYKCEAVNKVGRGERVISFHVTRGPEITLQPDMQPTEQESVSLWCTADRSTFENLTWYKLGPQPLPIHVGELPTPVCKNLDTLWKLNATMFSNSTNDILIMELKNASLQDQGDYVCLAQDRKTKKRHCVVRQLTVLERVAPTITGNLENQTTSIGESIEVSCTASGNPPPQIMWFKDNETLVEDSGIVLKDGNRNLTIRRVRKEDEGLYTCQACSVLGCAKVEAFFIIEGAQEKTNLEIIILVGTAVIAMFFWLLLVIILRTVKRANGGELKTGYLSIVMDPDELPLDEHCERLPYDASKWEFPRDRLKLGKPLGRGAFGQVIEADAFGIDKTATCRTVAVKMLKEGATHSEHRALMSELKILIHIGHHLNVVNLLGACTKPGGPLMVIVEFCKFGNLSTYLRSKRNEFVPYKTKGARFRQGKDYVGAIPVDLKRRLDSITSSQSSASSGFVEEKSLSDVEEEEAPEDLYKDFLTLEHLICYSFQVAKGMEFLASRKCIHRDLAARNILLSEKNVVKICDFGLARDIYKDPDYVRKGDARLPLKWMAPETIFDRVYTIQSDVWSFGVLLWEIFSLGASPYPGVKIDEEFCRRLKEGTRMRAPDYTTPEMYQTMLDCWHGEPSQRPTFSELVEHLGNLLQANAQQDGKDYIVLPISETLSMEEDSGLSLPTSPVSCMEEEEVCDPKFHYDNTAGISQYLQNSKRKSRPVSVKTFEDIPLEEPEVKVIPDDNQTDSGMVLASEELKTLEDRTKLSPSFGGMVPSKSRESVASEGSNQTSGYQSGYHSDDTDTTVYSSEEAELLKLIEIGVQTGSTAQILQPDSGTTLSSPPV
T1 sequence (Q02763 whole entry, the tested form may be a part): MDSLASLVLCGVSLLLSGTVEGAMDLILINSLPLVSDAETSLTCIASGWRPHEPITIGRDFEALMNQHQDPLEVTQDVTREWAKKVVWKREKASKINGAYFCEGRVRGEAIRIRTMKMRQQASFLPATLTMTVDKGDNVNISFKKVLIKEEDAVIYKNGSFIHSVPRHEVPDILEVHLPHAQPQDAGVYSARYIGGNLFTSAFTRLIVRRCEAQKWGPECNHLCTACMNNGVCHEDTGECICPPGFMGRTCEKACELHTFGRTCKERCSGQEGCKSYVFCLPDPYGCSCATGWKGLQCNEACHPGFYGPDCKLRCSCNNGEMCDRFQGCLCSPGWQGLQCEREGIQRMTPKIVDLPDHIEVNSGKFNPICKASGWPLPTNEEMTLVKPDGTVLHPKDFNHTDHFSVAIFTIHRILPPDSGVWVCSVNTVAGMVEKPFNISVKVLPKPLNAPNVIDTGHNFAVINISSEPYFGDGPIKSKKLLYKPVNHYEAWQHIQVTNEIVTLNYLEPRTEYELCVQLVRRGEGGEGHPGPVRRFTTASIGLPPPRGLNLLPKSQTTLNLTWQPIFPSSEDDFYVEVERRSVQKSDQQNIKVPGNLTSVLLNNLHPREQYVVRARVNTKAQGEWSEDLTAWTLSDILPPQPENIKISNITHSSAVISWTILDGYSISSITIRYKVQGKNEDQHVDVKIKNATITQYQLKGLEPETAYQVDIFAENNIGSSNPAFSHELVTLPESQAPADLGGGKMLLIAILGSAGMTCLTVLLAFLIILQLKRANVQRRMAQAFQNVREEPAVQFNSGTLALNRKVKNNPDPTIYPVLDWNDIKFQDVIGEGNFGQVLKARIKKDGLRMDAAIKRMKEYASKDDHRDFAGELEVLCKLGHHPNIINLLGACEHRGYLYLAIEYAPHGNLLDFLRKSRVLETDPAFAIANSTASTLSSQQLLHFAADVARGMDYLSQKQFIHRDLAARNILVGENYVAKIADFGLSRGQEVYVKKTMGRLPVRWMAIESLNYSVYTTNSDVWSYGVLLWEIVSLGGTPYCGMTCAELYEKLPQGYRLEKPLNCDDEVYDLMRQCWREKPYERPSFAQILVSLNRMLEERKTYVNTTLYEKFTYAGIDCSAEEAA
Sequence of Platelet-derived growth factor receptor beta (P09619 whole entry): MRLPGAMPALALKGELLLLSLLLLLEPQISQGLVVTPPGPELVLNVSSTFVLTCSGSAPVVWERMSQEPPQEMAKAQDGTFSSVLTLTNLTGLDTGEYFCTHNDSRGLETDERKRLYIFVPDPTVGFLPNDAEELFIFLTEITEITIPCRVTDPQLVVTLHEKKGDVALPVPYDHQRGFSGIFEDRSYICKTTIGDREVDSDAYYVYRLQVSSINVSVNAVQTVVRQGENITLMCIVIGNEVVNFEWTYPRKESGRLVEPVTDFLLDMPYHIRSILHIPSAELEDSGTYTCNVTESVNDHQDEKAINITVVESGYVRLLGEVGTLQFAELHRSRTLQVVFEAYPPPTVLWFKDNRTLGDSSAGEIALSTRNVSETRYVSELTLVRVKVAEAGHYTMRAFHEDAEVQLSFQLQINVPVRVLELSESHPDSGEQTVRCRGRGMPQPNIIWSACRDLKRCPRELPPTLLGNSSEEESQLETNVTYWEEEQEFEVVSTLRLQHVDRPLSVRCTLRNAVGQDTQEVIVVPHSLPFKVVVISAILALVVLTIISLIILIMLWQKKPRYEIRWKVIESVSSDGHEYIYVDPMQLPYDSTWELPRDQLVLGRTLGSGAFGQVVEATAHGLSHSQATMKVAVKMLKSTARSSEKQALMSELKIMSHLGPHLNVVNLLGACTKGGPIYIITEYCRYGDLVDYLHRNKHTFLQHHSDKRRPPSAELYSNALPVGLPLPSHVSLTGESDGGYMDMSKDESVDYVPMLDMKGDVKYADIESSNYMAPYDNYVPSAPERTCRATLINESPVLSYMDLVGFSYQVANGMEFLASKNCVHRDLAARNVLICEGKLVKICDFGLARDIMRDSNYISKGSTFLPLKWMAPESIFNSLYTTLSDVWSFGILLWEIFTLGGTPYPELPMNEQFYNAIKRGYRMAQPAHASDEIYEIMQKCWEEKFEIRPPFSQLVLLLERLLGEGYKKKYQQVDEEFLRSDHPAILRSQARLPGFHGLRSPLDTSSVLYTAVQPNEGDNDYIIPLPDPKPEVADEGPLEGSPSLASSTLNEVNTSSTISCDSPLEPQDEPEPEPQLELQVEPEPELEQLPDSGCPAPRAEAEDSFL
Sequence of Proto-oncogene tyrosine-protein kinase Src (P12931 2-536 limits assumed): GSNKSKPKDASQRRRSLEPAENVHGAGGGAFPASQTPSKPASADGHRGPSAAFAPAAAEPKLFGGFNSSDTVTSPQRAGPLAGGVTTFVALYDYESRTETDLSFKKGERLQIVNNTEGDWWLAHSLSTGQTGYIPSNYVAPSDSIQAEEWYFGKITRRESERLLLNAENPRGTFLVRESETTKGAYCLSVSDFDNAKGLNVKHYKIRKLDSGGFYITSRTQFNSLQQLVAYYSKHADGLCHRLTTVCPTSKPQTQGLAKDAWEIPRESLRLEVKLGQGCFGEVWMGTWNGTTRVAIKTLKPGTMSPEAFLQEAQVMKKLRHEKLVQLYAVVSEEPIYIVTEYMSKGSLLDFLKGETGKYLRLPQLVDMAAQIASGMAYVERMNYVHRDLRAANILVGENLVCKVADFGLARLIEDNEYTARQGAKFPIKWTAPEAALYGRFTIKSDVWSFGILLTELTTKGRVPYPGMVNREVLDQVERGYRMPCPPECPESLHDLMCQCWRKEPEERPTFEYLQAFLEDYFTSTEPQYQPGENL

- IC50 (Angiopoietin-1 receptor [1]): > 10000 nM
SMILES: Nc1ncnc2c1c(Cc1cccc(NS(=O)(=O)c3c(F)cccc3F)c1)cn2C1CCCC1

- IC50 (Angiopoietin-1 receptor [1]): 568 nM
- IC50 [2]: 518 nM
- hepatic extraction ratio [4]: 0.69
SMILES: Nc1ncnc2c1c(-c1nc3ccc(NS(=O)(=O)c4c(F)cccc4F)cc3[nH]1)cn2C1CCCC1

- IC50 (Angiopoietin-1 receptor [1]): 423 nM
- IC50 [2]: 253 nM
- efflux ratio [3]: 4.7
SMILES: Nc1ncnc2c1c(C(=O)c1cccc(NS(=O)(=O)c3c(F)cccc3F)c1)cn2C1CCCC1

- IC50 (Angiopoietin-1 receptor [1]): 745 nM
- IC50 [2]: 769 nM
SMILES: Nc1ncnc2c1c(C(=O)c1ccc(NS(=O)(=O)c3c(F)cccc3F)cc1)cn2C1CCCC1

- IC50 [5]: > 5000 nM
- IC50 (Angiopoietin-1 receptor [1]): 361 nM
- IC50 [2]: 67 nM
- Papp A→B [27]: 7.7 ×10⁻⁶ cm/s
- IC50 [18]: 3100 nM
- efflux ratio [3]: 3.5
- hepatic extraction ratio [4]: 0.83
SMILES: Nc1ncnc2c1c(C(=O)c1cccc(NC(=O)Nc3c(F)cccc3F)c1)cn2C1CCCC1

Further lines, the compound ahead of its results:

SMILES: Nc1ncnc2c1c(C(=O)c1cccc(NC(=O)Nc3ccc(Cl)cc3)c1)cn2C1CCCC1
- IC50 (Angiopoietin-1 receptor [1]): 45 nM
- IC50 [2]: 4.6 nM
- efflux ratio [3]: 17
- hepatic extraction ratio [4]: 0.7

SMILES: COc1ccc(C)cc1NC(=O)Nc1cccc(C(=O)c2cn(C3CCCC3)c3ncnc(N)c23)c1
- IC50 (Angiopoietin-1 receptor [1]): 8.8 nM
- IC50 [2]: 0.69 nM
- efflux ratio [3]: 9.4
- hepatic extraction ratio [4]: 0.69

SMILES: Nc1ncnc2c1c(C(=O)c1cccc(NC(=O)Nc3ccc(Cl)cc3Cl)c1)cn2C1CCCC1
- IC50 [2]: 1.2 nM
- efflux ratio [3]: 1.9

SMILES: Nc1ncnc2c1c(-c1nc3ccc(NC(=O)Nc4c(F)cccc4F)cc3[nH]1)cn2C1CCCC1
- IC50 (Angiopoietin-1 receptor [1]): 241 nM
- IC50 [2]: 112 nM
- efflux ratio [3]: 3.2
- hepatic extraction ratio [4]: 0.9

SMILES: CC(C)n1cc(C(=O)c2cccc(NC(=O)Nc3ccc(Cl)cc3)c2)c2c(N)ncnc21
- IC50 [5]: 1400 nM
- Activity (Salmonella typhimurium): Non-toxic
- inhibition in vivo at 10 mg/kg (C6 [6]): 70%
- inhibition in vivo at 33 mg/kg (C6 [7]): 60%
- IC50 [8]: > 10000 nM
- inhibition (Mus musculus [9]): Active
- half-life [10]: 24 min
- Activity (Mus musculus [11]): Non-toxic
- Papp B→A [12]: 9.5 ×10⁻⁶ cm/s
- bioavailability [13]: 100%
- IC50 [14]: > 3000 nM
- TGI (C6 [15]): Active
- Tmax [16]: 45 min
- IC20 (Homo sapiens): 1000 nM
- hepatic extraction ratio [17]: 0.46
- IC50 [18]: > 10000 nM
- inhibition (INH) [19]: Active
- Stability (Rattus norvegicus): 27 mL/min/kg
- solubility [20]: 35 µg/mL (≈ 78 µM)
- efflux ratio [3]: 1.5
- Vd [21]: 0.9 L/kg
- inhibition in vivo at 10 mg/kg (C6 [22]): 40%
- hepatic extraction ratio [4]: 0.52
- Cmax [23]: 1720 ng/mL
- IC50 [24]: > 10000 nM
- Activity [25]: Toxic
- clearance [26]: 38 mL/min/kg

SMILES: Nc1ncnc2c1c(C(=O)c1ccc(NC(=O)Nc3c(F)cccc3F)cc1)cn2C1CCCC1
- IC50 (Angiopoietin-1 receptor [1]): 345 nM
- IC50 [2]: 254 nM

SMILES: COc1cc(-c2cn([C@H]3CC[C@H](N4CCN(C)CC4)CC3)c3ncnc(N)c23)ccc1NS(=O)(=O)c1ccccc1
- IC50 [28]: > 3000 nM
- IC50 [18]: > 3000 nM
- IC50 (Angiopoietin-1 receptor [29]): 137 nM
- IC50 [30]: > 3000 nM

SMILES: Cc1ccc(F)c(NC(=O)Nc2cccc(C(=O)c3cn(C4CCCC4)c4ncnc(N)c34)c2)c1
- IC50 (Angiopoietin-1 receptor [1]): 12 nM
- IC50 [2]: 0.89 nM
- efflux ratio [3]: 9.2
- hepatic extraction ratio [4]: 0.8
